Measurements published in ChEMBL document CHEMBL1150363, “Synthesis, ligand-receptor modeling studies and pharmacological evaluation of novel 4-modified-2-aryl-1,2,4-triazolo[4,3-a]quinoxalin-1-one derivatives as potent and selective human A3 adenosine receptor antagonists” (Bioorg Med Chem, 2008).

Tests used:
[1] = Displacement of [3H]CGS21680 from adenosine A2A receptor in bovine brain membrane; assay type: cell membranes, Bos taurus
Adenosine receptor A1 [2] = biological target: T1, Adenosine receptor A1 (Bos taurus, UniProt P28190); assay: Displacement of [3H]DPCPX from adenosine A1 receptor in bovine brain membrane
T1 sequence (P28190 whole entry): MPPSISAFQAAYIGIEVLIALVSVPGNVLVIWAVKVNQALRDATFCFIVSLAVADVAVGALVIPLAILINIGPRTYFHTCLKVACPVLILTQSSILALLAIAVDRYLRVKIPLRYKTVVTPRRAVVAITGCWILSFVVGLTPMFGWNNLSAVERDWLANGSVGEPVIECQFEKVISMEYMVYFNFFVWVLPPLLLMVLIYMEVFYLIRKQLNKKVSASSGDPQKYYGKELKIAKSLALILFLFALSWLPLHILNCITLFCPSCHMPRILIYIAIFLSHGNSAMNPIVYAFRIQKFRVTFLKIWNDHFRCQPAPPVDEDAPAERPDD

Adenosine receptor A3 = biological target: T2, Adenosine receptor A3 (Homo sapiens, UniProt P0DMS8); assay: Displacement of [125I]AB-MECA from human cloned adenosine A3 receptor expressed in CHO cells; assay type: cell-based
T2 sequence (P0DMS8 whole entry): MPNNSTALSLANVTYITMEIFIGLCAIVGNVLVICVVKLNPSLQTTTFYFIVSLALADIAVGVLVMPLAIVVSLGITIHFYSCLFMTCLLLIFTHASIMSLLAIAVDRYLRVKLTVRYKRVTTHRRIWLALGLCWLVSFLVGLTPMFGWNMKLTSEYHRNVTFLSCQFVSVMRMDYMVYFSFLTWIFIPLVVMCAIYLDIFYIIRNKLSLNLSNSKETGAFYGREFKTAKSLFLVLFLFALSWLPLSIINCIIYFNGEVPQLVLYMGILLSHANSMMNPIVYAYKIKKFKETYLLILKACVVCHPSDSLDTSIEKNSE
Procedure, shortened: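 CHO cells stably expressing hA3. IC50 by non-linear regression over five displacer concentrations in triplicate, converted to Ki by Cheng-Prusoff. Ki values are means of four assays.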

Bos taurus = species on record: Bos taurus; assay: Displacement of [3H]CGS21680 from adenosine A2A receptor in bovine brain membrane at 10 uM; assay type: cell membranes
Procedure, shortened: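 Bovine striatal membranes, [3H]CGS 21680 (Kd 14 nM). Five displacer concentrations in triplicate, non-linear regression IC50, Cheng-Prusoff Ki, four assays. Single-point data are % inhibition at 10 µM.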

[3] = biological target: T3, Adenosine receptor A3 (Homo sapiens) (UniProt P0DMS8); assay: Displacement of [125I]AB-MECA from human cloned adenosine A3 receptor expressed in CHO cells at 1 uM; assay type: cell-based
T3 sequence (whole entry): T2 sequence (P0DMS8 whole entry)
Procedure, shortened: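 CHO cells stably expressing hA3. Displacement of [125I]AB-MECA (Kd 1.4 nM). IC50 by non-linear regression over five displacer concentrations in triplicate, converted to Ki by Cheng-Prusoff. Ki values are means of four assays. Single-point data are % inhibition of specific binding at 1 µM.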

[4] = biological target: T4, Adenosine receptor A1 (Bos taurus) (UniProt P28190); assay: Displacement of [125I]DPCPX from adenosine A1 receptor in bovine brain membrane at 10 uM; assay type: cell membranes; conditions: in the assay text read “[3H]DPCPX” for “[125I]DPCPX”
T4 sequence (whole entry): T1 sequence (P28190 whole entry)
Procedure, shortened: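 Bovine cerebral cortical membranes, [3H]DPCPX (Kd 0.3 nM). IC50 from five displacer concentrations in triplicate, Ki by Cheng-Prusoff, means of four assays. Single-point data are % inhibition of specific binding at 10 µM.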

Adenosine receptor A2a [5] = biological target: T5, Adenosine receptor A2a (Homo sapiens, UniProt P29274); assay: Displacement of [125I]NECA from human adenosine A2A receptor expressed in CHO cells at 10uM; assay type: cell-based; conditions: in the assay text read “[3H]NECA” for “[125I]NECA”
T5 sequence (P29274 whole entry): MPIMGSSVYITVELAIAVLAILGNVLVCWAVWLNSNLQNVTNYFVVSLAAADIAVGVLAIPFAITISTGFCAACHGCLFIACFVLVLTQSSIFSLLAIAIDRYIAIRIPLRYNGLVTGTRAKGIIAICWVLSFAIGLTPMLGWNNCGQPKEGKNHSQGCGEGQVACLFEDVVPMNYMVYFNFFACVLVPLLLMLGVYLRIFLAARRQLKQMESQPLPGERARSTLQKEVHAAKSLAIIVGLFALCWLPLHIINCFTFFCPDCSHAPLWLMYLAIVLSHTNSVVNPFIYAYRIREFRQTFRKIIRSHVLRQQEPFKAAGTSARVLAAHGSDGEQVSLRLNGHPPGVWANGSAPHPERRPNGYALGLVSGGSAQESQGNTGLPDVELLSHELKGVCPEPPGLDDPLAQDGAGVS
Procedure, shortened: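 hA2A stably expressed in CHO cells. Radioligand [3H]NECA (Kd 30 nM). Percentage inhibition of specific binding measured at 10 µM.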

[6] = biological target: T6, Adenosine receptor A1 (Homo sapiens) (UniProt P30542); assay: Displacement of [3H]DPCPX from human cloned adenosine A1 receptor expressed in CHO cells at 10 uM
T6 sequence (whole entry): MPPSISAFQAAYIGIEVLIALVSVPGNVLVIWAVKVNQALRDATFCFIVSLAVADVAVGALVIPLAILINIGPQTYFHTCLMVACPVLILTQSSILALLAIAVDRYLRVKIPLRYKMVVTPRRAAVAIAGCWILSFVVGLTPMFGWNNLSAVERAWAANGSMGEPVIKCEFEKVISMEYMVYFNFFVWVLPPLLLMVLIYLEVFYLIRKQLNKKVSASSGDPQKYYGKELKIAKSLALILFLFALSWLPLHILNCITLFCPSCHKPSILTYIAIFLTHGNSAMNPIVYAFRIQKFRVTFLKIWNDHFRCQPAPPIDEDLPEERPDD

Adenosine receptor A2a [7] = biological target: T5, Adenosine receptor A2a; assay: Displacement of [3H]NECA from human cloned adenosine A2A receptor expressed in CHO cells
Adenosine receptor A1 [8] = biological target: T7, Adenosine receptor A1 (Homo sapiens, UniProt P30542); assay: Displacement of [3H]DPCPX from human cloned adenosine A1 receptor expressed in CHO cells
T7 sequence (P30542 whole entry): T6 sequence (whole entry)

SMILES	Ki [1]	Ki (Adenosine receptor A1 [2])	Ki (Adenosine receptor A3)	Activity (Bos taurus)	Activity [3]	Activity [4]	Activity (Adenosine receptor A2a [5])	Activity [6]	Ki (Adenosine receptor A2a [7])	Ki (Adenosine receptor A1 [8])
O=C(Nc1cccc(I)c1)Nc1nc2ccccc2n2c(=O)n(-c3ccccc3)nc12	1800 nM	359 nM	953 nM	–	–	–	–	–	–	–
O=c1n(-c2ccccc2)nc2c(NS(=O)(=O)c3ccccc3)nc3c([N+](=O)[O-])cccc3n12	–	210 nM	100 nM	25%	–	–	–	–	–	–
O=C(Nc1nc2ccccc2n2c(=O)n(-c3ccccc3)nc12)c1ccccc1	–	–	–	53%	–	–	–	–	–	–
O=C(Nc1nc2ccccc2n2c(=O)n(-c3ccccc3)nc12)c1cccc(I)c1	–	473 nM	–	35%	36%	–	–	–	–	–
O=C(NC(=O)c1ccccc1)Nc1nc2ccccc2n2c(=O)n(-c3ccccc3)nc12	379 nM	101 nM	1300 nM	–	–	–	–	–	–	–
COC(=O)c1ccc(C(=O)Nc2nc3ccccc3n3c(=O)n(-c4ccc(OC)cc4)nc23)cc1	–	–	1370 nM	41%	–	30.5%	–	–	–	–
O=C(NCc1ccccc1)Nc1nc2c([N+](=O)[O-])cccc2n2c(=O)n(-c3ccccc3)nc12	–	4.6 nM	63 nM	46.5%	–	–	20%	4%	–	–
O=C(Nc1nc2c([N+](=O)[O-])cccc2n2c(=O)n(-c3ccccc3)nc12)c1ccncc1	–	–	–	22%	0%	37.5%	–	–	–	–
CS(=O)(=O)Nc1nc2ccccc2n2c(=O)n(-c3ccccc3)nc12	–	164 nM	1430 nM	32%	–	–	–	–	–	–
O=C(NCc1ccccc1)Nc1nc2ccccc2n2c(=O)n(-c3ccccc3)nc12	173 nM	4.1 nM	83.5 nM	–	–	–	–	–	158 nM	12.3 nM
COc1ccc(-n2nc3c(NC(=O)NCc4ccccc4)nc4ccccc4n3c2=O)cc1	–	20.8 nM	65 nM	12%	–	–	23%	–	–	4220 nM
O=C(Nc1nc2ccccc2n2c(=O)n(-c3ccccc3)nc12)c1ccncc1	812 nM	57 nM	6.1 nM	–	–	–	–	–	188 nM	2380 nM
COc1ccc(-n2nc3c(N(S(C)(=O)=O)S(C)(=O)=O)nc4ccccc4n3c2=O)cc1	–	–	387 nM	17%	–	6.2%	–	–	–	–
COc1ccc(-n2nc3c(OCc4ccccc4)nc4ccccc4n3c2=O)cc1	–	–	6.4 nM	41%	–	53%	4%	54%	–	–
CCCn1c(=O)c2[nH]c(C3CCCC3)nc2n(CCC)c1=O [1,3-DIPROPYL-8-CYCLOPENTYLXANTHINE [DPCPX]]	337 nM	–	–	–	–	–	–	–	–	–
COC(=O)c1ccc(C(=O)Nc2nc3ccccc3n3c(=O)n(-c4ccccc4)nc23)cc1	–	106 nM	–	36%	41%	–	–	–	–	–
O=c1n(-c2ccccc2)nc2c(OCc3ccccc3)nc3ccccc3n12	–	55 nM	21 nM	19%	–	–	10%	46%	–	–
COc1ccc(-n2nc3c(NS(C)(=O)=O)nc4ccccc4n3c2=O)cc1	–	–	493 nM	0%	–	6%	–	–	–	–
O=c1n(-c2ccccc2)nc2c(NS(=O)(=O)c3ccccc3)nc3ccccc3n12	–	157 nM	32.2 nM	35%	–	–	27%	0%	–	–
CS(=O)(=O)Nc1nc2c([N+](=O)[O-])cccc2n2c(=O)n(-c3ccccc3)nc12	–	2840 nM	–	25%	37%	–	–	–	–	–
COc1ccc(-n2nc3c(NC(=O)c4ccncc4)nc4ccccc4n3c2=O)cc1	–	236 nM	68 nM	44%	–	–	–	–	397 nM	779 nM
COc1ccc(-n2nc3c(NS(=O)(=O)c4ccccc4)nc4ccccc4n3c2=O)cc1	–	4700 nM	2.2 nM	16%	–	–	23%	–	–	2700 nM
